Source: ChEMBL document CHEMBL1124253, “(8 beta)-Ergoline-8-carboxylic acid cycloalkyl esters as serotonin antagonists: structure-activity study” (J Med Chem, 1988)

Target: Serotonin 2 (5-HT2) receptor (Rattus norvegicus) (UniProt P30994+P08909+P14842)
Assay: Binding affinity to the 5-hydroxytryptamine 2 receptor assayed by antagonism of serotonin-induced contractions in the rat jugular vein
In short: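 Jugular vein rings mounted in organ baths of modified Krebs solution and equilibrated 1–2 h. Control cumulative serotonin contraction curves were run, then tissues were incubated 1 h with antagonist and serotonin curves were repeated. For each antagonist concentration, K_B = [B]/(dose ratio − 1), where dose ratio = agonist ED50 with antagonist / control ED50. Values reported as −log K_B.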

Serotonin 2 (5-HT2) receptor (Rattus norvegicus), sequence (P08909 whole entry, looked up): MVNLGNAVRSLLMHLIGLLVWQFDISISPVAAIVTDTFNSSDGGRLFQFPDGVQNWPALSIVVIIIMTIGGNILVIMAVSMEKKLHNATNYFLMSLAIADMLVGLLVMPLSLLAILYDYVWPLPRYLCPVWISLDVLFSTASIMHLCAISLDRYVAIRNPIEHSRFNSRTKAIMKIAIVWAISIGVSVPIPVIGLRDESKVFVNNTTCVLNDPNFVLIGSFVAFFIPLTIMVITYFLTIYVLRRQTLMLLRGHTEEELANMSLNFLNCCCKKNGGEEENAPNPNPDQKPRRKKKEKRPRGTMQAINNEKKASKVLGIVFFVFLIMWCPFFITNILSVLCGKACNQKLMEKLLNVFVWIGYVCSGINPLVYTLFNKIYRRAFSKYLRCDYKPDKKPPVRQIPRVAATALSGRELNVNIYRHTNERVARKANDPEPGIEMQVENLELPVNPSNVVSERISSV
Serotonin 2 (5-HT2) receptor (Rattus norvegicus), sequence (P14842 whole entry, looked up): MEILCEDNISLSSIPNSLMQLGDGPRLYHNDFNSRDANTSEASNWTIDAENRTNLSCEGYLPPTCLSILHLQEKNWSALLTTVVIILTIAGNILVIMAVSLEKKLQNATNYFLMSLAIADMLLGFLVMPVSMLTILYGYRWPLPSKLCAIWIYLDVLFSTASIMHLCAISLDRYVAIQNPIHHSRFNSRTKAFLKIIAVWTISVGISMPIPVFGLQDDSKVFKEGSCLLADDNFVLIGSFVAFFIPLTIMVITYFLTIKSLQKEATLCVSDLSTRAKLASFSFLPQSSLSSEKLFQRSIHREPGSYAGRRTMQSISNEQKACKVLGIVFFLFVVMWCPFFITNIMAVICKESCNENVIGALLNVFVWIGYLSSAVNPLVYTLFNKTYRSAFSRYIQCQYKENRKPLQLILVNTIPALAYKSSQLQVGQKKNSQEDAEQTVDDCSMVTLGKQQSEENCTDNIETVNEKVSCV
Serotonin 2 (5-HT2) receptor (Rattus norvegicus), sequence (P30994 whole entry, looked up): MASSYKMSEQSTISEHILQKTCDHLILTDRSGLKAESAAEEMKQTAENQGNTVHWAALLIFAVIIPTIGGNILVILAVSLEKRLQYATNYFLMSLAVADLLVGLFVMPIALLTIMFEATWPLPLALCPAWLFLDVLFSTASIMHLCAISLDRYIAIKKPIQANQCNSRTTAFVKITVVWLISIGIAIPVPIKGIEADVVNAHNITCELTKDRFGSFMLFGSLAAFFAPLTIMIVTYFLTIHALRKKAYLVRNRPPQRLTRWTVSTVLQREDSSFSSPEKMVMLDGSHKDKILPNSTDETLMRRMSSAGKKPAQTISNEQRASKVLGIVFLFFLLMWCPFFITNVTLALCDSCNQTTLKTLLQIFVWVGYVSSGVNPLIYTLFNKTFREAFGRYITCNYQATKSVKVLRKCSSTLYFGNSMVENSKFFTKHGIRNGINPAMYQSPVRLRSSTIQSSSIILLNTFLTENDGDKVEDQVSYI

**Q.** With CC(C)n1cc2c3c(cccc31)C1C[C@@H](C(=O)O[C@H]3CC[C@@H](C)CC3)CN(C)C1C2 (some centres not stated) as the molecule, how does the -Log KB read?
**A.** The -Log KB was 7.69.

**Q.** With CN1C[C@H](C(=O)OC2CCCCC2)CC2c3cccc4c3c(cn4Cc3ccccc3)CC21 (some centres not stated) as the molecule, how does the -Log KB read?
**A.** Its -Log KB is 6.52.

**Q.** Which -Log KB does the source give for CC(C)n1cc2c3c(cccc31)C1C[C@@H](C(=O)OC3CCC(=O)CC3)CN(C)C1C2 (some centres not stated) here?
**A.** Its -Log KB is 10.

**Q.** With CC(O)C(C)OC(=O)[C@@H]1CC2c3cccc4c3c(cn4C(C)C)CC2N(C)C1 (some centres not stated) as the molecule, how does the -Log KB read?
**A.** The -Log KB was 10.3.

**Q.** How did the -Log KB turn out when CC(C)n1cc2c3c(cccc31)C1C[C@@H](C(=O)O[C@H]3CC[C@H](C)CC3)CN(C)C1C2 (some centres not stated) was run?
**A.** Its -Log KB is 7.21.

**Q.** How did the -Log KB turn out when CC(C)n1cc2c3c(cccc31)C1C[C@@H](C(=O)OC3CCCCCC3)CN(C)C1C2 (some centres not stated) was run?
**A.** Its -Log KB is 7.73.

**Q.** With CCCCN1C[C@H](C(=O)OC2CCCCC2)CC2c3cccc4c3c(cn4C(C)C)CC21 (some centres not stated) as the molecule, how does the -Log KB read?
**A.** Its -Log KB is 7.4.

**Q.** Which -Log KB does the source give for CN1C[C@H](C(=O)OC2CCCCC2)CC2c3cccc4[nH]cc(c34)CC21 (some centres not stated) here?
**A.** Its -Log KB is 8.05.

**Q.** CC(C)n1cc2c3c(cccc31)C1C[C@@H](C(=O)OC3CCCC3)CN(C)C1C2 (some centres not stated) was tested. Which -Log KB did it give?
**A.** Its -Log KB is 8.91.

**Q.** How did the -Log KB turn out when CC1CCCC(C)C1OC(=O)[C@@H]1CC2c3cccc4c3c(cn4C(C)C)CC2N(C)C1 (some centres not stated) was run?
**A.** The -Log KB was 7.32.

**Q.** For CN1C[C@H](C(=O)OC2CCCCC2)CC2c3cccc4c3c(cn4C)CC21 (some centres not stated), which -Log KB is on record?
**A.** Its -Log KB is 8.12.

**Q.** CCN1C[C@H](C(=O)OC2CCCCC2)CC2c3cccc4c3c(cn4C(C)C)CC21 (some centres not stated) was tested. Which -Log KB did it give?
**A.** The -Log KB was 7.81.

**Q.** How did the -Log KB turn out when CC(C)n1cc2c3c(cccc31)C1C[C@@H](C(=O)OC3CCCCC3O)CN(C)C1C2 (some centres not stated) was run?
**A.** The -Log KB was 9.47.

**Q.** CCCN1C[C@H](C(=O)OC2CCCCC2)CC2c3cccc4c3c(cn4C(C)C)CC21 (some centres not stated) was tested. Which -Log KB did it give?
**A.** The -Log KB was 7.07.

**Q.** CC(C)n1cc2c3c(cccc31)C1C[C@@H](C(=O)OC3CCCCC3)CNC1C2 (some centres not stated) was tested. Which -Log KB did it give?
**A.** The -Log KB was less than 6.

**Q.** CC(C)n1cc2c3c(cccc31)C1C[C@@H](C(=O)OC3CCC(O)CC3)CN(C)C1C2 (some centres not stated) was tested. Which -Log KB did it give?
**A.** Its -Log KB is 10.2.

**Q.** How did the -Log KB turn out when CC(C)n1cc2c3c(cccc31)C1C[C@@H](C(=O)OC3CCC3)CN(C)C1C2 (some centres not stated) was run?
**A.** Its -Log KB is 8.22.

**Q.** Which -Log KB does the source give for CC(C)n1cc2c3c(cccc31)C1C[C@@H](C(=O)OC3CCOCC3)CN(C)C1C2 (some centres not stated) here?
**A.** Its -Log KB is 9.86.

**Q.** How did the -Log KB turn out when CCC(CC)n1cc2c3c(cccc31)C1C[C@@H](C(=O)OC3CCCCC3)CN(C)C1C2 (some centres not stated) was run?
**A.** Its -Log KB is 7.31.

**Q.** For CC(C)N1C[C@H](C(=O)OC2CCCCC2)CC2c3cccc4c3c(cn4C(C)C)CC21 (some centres not stated), which -Log KB is on record?
**A.** Its -Log KB is 6.42.

**Q.** How did the -Log KB turn out when CC(C)n1cc2c3c(cccc31)C1C[C@@H](C(=O)OC3CCCCC3=O)CN(C)C1C2 (some centres not stated) was run?
**A.** Its -Log KB is 9.31.

**Q.** How did the -Log KB turn out when CC(C)n1cc2c3c(cccc31)C1C[C@@H](C(=O)OC3CCCCC3)CN(C)C1C2 (some centres not stated) was run?
**A.** The -Log KB was 8.67.
